ChEMBL document CHEMBL1140046, “Novel and potent inhibitors of 5-lipoxygenase product synthesis based on the structure of pirinixic acid” (J Med Chem, 2008)
Active and inactive are the calls of the source. The calls are words filed in the database; no cut-off is given here.

Experiments:
[1] = target: T1, Polyunsaturated fatty acid 5-lipoxygenase (Homo sapiens) (UniProt P09917); experiment: Inhibition of 5-lipoxygenase in human intact polymorphonuclear leukocytes assessed as suppression of A23187-induced product formation at 1 uM; parameters: scale not given: the % may be the effect or the level left
T1 sequence (whole entry): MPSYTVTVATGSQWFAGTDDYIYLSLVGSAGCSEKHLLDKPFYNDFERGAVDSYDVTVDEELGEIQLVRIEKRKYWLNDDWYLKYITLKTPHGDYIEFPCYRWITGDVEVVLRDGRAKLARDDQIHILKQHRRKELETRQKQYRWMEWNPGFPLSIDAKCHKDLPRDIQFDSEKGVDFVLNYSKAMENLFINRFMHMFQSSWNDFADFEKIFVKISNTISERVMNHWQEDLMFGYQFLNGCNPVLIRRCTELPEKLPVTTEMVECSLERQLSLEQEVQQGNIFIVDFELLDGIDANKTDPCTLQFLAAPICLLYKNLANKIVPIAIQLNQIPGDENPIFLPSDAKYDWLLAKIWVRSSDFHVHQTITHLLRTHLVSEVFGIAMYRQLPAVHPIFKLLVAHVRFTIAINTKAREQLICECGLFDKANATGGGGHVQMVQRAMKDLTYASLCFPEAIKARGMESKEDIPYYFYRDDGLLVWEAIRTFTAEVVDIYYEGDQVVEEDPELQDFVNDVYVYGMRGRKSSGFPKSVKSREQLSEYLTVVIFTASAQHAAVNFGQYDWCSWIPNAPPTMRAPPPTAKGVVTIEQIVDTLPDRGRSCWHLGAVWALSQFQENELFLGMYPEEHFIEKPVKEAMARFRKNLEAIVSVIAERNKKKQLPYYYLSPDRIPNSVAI
Procedure, shortened: (§1)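 Human PMNL were isolated from donor venous blood by dextran sedimentation, Nycoprep centrifugation and hypotonic lysis. 5 × 10^6 cells in 1 mL PBS pH 7.4 with 1 mg/mL glucose and 1 mM CaCl2 were preincubated 15 min at RT. Stimulation was with 2.5 µM A23187 plus 20 µM AA for 10 min at 37 °C. Methanol stop, PGB1 internal standard, HPLC of LTB4, its all-trans isomers and 5-H(P)ETE.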

[2] = target: T1, Polyunsaturated fatty acid 5-lipoxygenase (Homo sapiens); experiment: Inhibition of 5-lipoxygenase in human intact polymorphonuclear leukocytes assessed as suppression of A23187-induced product formation at 10 uM; parameters: scale not given: the % may be the effect or the level left; procedure, shortened: as §1
[3] = target: T2, Polyunsaturated fatty acid 5-lipoxygenase (Homo sapiens, UniProt P09917); experiment: Inhibition of human recombinant 5-lipoxygenase expressed in Escherichia coli MV1190 assessed as suppression of CaCl2/arachidonic acid-induced product formation
T2 sequence (P09917 whole entry): T1 sequence (whole entry)

[4] = target: T1, Polyunsaturated fatty acid 5-lipoxygenase (Homo sapiens); experiment: Inhibition of human recombinant 5-lipoxygenase expressed in Escherichia coli MV1190 assessed as suppression of CaCl2/arachidonic acid-induced product formation at 1 uM; parameters: scale not given: the % may be the effect or the level left
[5] = target: T1, Polyunsaturated fatty acid 5-lipoxygenase (Homo sapiens); experiment: Inhibition of human recombinant 5-lipoxygenase expressed in Escherichia coli MV1190 assessed as suppression of CaCl2/arachidonic acid-induced product formation at 30 uM; parameters: scale not given: the % may be the effect or the level left
[6] = target: T2, Polyunsaturated fatty acid 5-lipoxygenase; experiment: Inhibition of 5-lipoxygenase in human intact polymorphonuclear leukocytes assessed as suppression of A23187-induced product formation
Procedure, shortened: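 Same PMNL assay: 15 min RT preincubation, then 2.5 µM A23187 plus 20 µM exogenous AA for 10 min at 37 °C. HPLC read-out as ng 5-LO products per 10^6 cells. IC50 approximated by linear interpolation around 50% activity from 4-5 concentrations; mean ± SE, n = 3-5.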

Compound	Activity [1]	Activity [2]	IC50 [3] [µM]	Activity [4] [%]	Activity [5] [%]	IC50 [6] [µM]
CCOC(=O)CSc1nc(Cl)cc(Oc2ccc3ncccc3c2)n1	inactive	77.6%				
Cc1cccc(Nc2cc(Cl)nc(SC(C(=O)O)c3ccccc3)n2)c1C (configuration not stated)	inactive	inactive				
Cc1cccc(Nc2cc(Cl)nc(SCC(=O)O)n2)c1C	inactive	inactive				
O=C(O)CSc1nc(Cl)cc(Oc2ccc3ncccc3c2)n1	inactive	inactive				
CCOC(=O)C(Sc1nc(Cl)cc(Nc2ccc3ncccc3c2)n1)c1ccccc1 (configuration not stated)	52.7%	3.5%				1.2
CCOC(=O)CSc1nc(Cl)cc(Nc2cccc3c2CCC3)n1	65.2%	8.9%				3.2
CCOC(=O)C(Sc1nc(Cl)cc(Nc2cccc(C)c2C)n1)c1ccccc1 (configuration not stated)	53.1%	18.7%				1.8
CCOC(=O)CSc1nc(Cl)cc(OCc2ccc3ncccc3c2)n1	80%	3.9%				
O=C(O)CSc1nc(Cl)cc(Nc2ccc3ncccc3c2)n1	inactive	inactive				
CCCCCCC(Sc1nc(Cl)cc(Nc2cccc(C)c2C)n1)C(=O)O (configuration not stated)	64.3%	28.9%				4.1
Cc1cccc(Nc2cc(Cl)nc(SC(C)C(=O)O)n2)c1C (configuration not stated)	inactive	inactive				
CCOC(=O)CSc1nc(Cl)cc(Nc2cccc(C)c2C)n1	76.9%	77.7%				
O=C(O)CSc1nc(Cl)cc(Nc2cccc3c2CCC3)n1	71.1%	14.5%				3.9
CCOC(=O)C(C)Sc1nc(Cl)cc(Nc2cccc(C)c2C)n1 (configuration not stated)	inactive	22.8%				
O=C(O)C(Sc1nc(Cl)cc(Nc2ccc3ncccc3c2)n1)c1ccccc1 (configuration not stated)	inactive	69.1%				
CC(=O)N(O)C/C=C/c1cccc(Oc2ccccc2)c1	3.3%			10.8		

Other lines, results leading:

Activity [1]	Activity [2]	IC50 [3] [µM]	Activity [4] [%]	Activity [5] [%]	IC50 [6] [µM]	Compound
87.6%	26.7%	31	95.6	51		CCCCCCC(Sc1nc(Cl)cc(NCc2ccc3ncccc3c2)n1)C(=O)O (configuration not stated)
inactive	20.1%	34	95.4	52.7		CCCCCCC(Sc1nc(Cl)cc(Nc2ccc3ncccc3c2)n1)C(=O)O (configuration not stated)
57.4%	11.4%	37	70.7	56	1.4	CCCCCCC(Sc1nc(Cl)cc(NCc2ccc3ncccc3c2)n1)C(=O)OCC (configuration not stated)
84.9%	30.5%					CCCCCCC(Sc1nc(Cl)cc(Nc2cccc(C)c2C)n1)C(=O)OCC (configuration not stated)
27.9%	4%	19	68.2	43.8	0.6	CCCCCCC(Sc1nc(Cl)cc(Nc2ccc3ncccc3c2)n1)C(=O)OCC (configuration not stated)
91.4%	10.7%		93.7	72.6		CCCCCCC(Sc1nc(Cl)cc(Oc2ccc3ncccc3c2)n1)C(=O)O (configuration not stated)
inactive	50%					CCCCC(Sc1nc(Cl)cc(Nc2ccc3ncccc3c2)n1)C(=O)O (configuration not stated)
inactive	inactive					CC(Sc1nc(Cl)cc(Nc2ccc3ncccc3c2)n1)C(=O)O (configuration not stated)
51.8%	1.6%				1.1	CCCCC(Sc1nc(Cl)cc(Nc2ccc3ncccc3c2)n1)C(=O)OCC (configuration not stated)
67.4%	4.5%		79.1	59.2	1.7	CCCCCCC(Sc1nc(Cl)cc(Oc2ccc3ncccc3c2)n1)C(=O)OCC (configuration not stated)
inactive	12%					CCOC(=O)C(C)Sc1nc(Cl)cc(Nc2ccc3ncccc3c2)n1 (configuration not stated)
86.3%	12.3%				2.6	CCOC(=O)CSc1nc(Cl)cc(Nc2ccc3ncccc3c2)n1
